# In ChEMBL document CHEMBL4196108, “5-Aroylindoles Act as Selective Histone Deacetylase 6 Inhibitors Ameliorating Alzheimer's Disease Phenotypes” (J Med Chem, 2018):
# Calls of active or inactive are those of the source. The rule behind the calls is not given here.
# Columns and labels:
# [1] = target: T1, Protein deacetylase HDAC6 (Mus musculus) (UniProt Q9Z2V5); experiment: Inhibition of HDAC6 in mouse Neuro-2a cells transfected with pCAX FLAG APP and pRK5-EGFP-Tau P301L plasmids assessed as inhibition of Tau P301L mutant phosphorylation at Ser396 residue at 1 uM after 24 hrs by Western blot analysis; format: cell-based
# T1 sequence (whole entry): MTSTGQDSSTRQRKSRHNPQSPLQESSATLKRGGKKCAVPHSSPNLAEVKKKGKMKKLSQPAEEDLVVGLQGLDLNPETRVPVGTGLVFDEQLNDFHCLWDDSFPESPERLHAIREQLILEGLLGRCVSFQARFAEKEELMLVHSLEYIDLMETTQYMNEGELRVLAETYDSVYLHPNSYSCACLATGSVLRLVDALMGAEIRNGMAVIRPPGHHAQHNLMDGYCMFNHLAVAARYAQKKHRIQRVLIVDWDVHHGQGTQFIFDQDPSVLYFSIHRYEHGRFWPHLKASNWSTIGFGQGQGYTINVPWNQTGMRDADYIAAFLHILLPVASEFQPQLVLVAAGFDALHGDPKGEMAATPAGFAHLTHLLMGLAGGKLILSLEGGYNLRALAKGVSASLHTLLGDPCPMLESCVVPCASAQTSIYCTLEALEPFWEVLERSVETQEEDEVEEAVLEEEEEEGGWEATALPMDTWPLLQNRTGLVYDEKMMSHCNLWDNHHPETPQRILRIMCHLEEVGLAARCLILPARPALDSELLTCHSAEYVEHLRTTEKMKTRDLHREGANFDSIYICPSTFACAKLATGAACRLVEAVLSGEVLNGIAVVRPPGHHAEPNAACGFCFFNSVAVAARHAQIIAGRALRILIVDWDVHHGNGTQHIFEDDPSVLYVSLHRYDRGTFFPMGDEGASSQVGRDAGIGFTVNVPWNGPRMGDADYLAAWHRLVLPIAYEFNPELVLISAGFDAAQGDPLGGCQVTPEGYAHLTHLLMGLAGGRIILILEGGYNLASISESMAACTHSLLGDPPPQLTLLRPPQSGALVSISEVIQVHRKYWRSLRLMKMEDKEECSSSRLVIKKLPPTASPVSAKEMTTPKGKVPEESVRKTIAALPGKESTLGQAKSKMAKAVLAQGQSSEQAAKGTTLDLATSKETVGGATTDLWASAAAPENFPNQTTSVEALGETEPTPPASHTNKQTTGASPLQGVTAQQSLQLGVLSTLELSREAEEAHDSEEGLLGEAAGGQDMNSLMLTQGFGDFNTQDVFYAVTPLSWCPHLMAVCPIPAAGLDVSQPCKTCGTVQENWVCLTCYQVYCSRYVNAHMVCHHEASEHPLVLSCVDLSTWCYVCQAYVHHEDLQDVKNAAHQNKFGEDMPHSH
# Outline: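 SH-SY5Y or Neuro-2a cells cotransfected 24 h with pCAX APP695 and pRK5-EGFP-Tau P301L, then treated 24 h at 1 µM. 20 µg lysate protein immunoblotted for APP and phospho-tau Ser396/Ser404. Mean ± STD of three independent experiments; Student's t-test.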
# [2] = Drug uptake in Sprague-Dawley rat brain at 50 mg/kg, po after 3 hrs by HPLC-MS/MS analysis; format: ADME, organism-based; details: read-out: Drug uptake
# [3] = target: T2, Protein deacetylase HDAC6 (Homo sapiens) (UniProt Q9UBN7); experiment: Inhibition of HDAC6 in human SH-SY5Y cells transfected with pCAX FLAG APP and pRK5-EGFP-Tau P301L plasmids assessed as reduction in Tau P301L mutant level in cytosol at 1 uM after 24 hrs by Western blot analysis; format: cell-based
# T2 sequence (whole entry): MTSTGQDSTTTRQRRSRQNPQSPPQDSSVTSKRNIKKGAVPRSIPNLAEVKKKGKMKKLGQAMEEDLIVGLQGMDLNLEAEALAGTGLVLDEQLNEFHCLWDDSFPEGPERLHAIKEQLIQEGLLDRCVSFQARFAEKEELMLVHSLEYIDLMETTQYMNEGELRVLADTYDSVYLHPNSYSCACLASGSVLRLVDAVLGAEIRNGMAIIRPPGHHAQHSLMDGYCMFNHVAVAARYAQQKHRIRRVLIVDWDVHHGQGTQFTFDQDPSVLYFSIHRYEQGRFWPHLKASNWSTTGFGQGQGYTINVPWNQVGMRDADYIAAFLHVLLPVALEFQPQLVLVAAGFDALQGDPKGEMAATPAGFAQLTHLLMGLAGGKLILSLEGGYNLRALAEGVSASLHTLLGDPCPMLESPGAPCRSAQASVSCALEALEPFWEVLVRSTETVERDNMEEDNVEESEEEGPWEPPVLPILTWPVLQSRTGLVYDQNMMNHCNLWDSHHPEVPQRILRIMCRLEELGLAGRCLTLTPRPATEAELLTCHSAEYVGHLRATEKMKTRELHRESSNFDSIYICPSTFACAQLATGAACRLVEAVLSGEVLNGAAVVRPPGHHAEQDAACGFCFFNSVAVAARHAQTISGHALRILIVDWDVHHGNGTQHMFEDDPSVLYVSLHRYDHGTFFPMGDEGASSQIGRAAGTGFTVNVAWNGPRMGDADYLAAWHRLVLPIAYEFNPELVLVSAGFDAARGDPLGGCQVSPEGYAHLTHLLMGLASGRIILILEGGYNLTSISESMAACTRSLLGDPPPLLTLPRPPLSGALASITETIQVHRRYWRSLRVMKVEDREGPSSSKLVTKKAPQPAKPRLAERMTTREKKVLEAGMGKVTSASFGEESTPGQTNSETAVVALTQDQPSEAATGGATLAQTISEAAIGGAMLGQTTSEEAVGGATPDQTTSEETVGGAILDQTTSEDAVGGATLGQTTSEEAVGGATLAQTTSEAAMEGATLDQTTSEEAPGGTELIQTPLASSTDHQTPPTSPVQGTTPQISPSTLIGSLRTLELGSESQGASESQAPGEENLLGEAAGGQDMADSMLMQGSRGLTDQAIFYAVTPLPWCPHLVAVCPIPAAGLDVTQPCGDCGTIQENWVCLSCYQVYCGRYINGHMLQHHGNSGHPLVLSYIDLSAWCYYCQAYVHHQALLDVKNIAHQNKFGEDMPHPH
# Outline: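 Cotransfected SH-SY5Y cells (1 × 10^7) treated 24 h at 1 µM, lysed in sucrose/HEPES pH 7.2 buffer; 190,000 g supernatant = cytosol. Pellet treated with 5 µM nocodazole, re-spun; residual pellet extracted with sodium carbonate pH 11.5 and washed in 1% SDS to give aggregate fraction. Equal protein by SDS-PAGE immunoblot.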
# [4] = target: T2, Protein deacetylase HDAC6 (Homo sapiens); experiment: Inhibition of HDAC6 in human SH-SY5Y cells transfected with pCAX FLAG APP and pRK5-EGFP-Tau P301L plasmids assessed as suppression of phosphorylated tau P301L mutant-induced apoptosis by measuring accumulation at sub-G1 phase at 0.1 uM after 24 hrs by propidium iodide staining-based flow cytometry (reference value: 22.01%); format: cell-based; design: scale not given: the % may be the effect or the level left
# Mus musculus = experiment: In vivo inhibition of HDAC6 in 3xTg-AD transgenic mouse brain hippocampal CA1 region assessed as downregulation of […] expression of beta-amyloid at 50 mg/kg, po administered daily for 3 months by Western blot analysis; format: functional, organism-based
Structure (SMILES),inhibition [1],concentration at 3 h [2] [ng/g],inhibition [3],Activity [4] [%],inhibition (Mus musculus)
O=C(NO)c1ccc(Cn2ccc3cc(C(=O)c4ccc(Cl)cc4)ccc32)cc1,Active,–,–,–,–
COc1ccc(C(=O)c2ccc3c(ccn3Cc3ccc(C(=O)NO)cc3)c2)cc1,Active,6.3,Active,13.5,Active
O=C(NO)c1ccc(Cn2ccc3cc(C(=O)c4ccc(F)cc4)ccc32)cc1,Active,–,–,–,–
